This is an account of results in PMC6910256 (Journal of photochemistry and photobiology. A, Chemistry, 2019).

In data set [1] the target is T1, DUSP5 PD (Homo sapiens, UniProt Q16690).
T1 sequence (Q16690 178-319 limits assumed): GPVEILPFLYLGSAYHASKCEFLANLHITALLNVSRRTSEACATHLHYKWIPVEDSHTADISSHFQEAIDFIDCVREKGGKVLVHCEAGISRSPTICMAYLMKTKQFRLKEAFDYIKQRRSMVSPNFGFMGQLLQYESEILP
The experiment in a line: DUSP5 phosphatase domain pNPP assay, IC50 from initial velocities. Format: biochemical. Particulars: IC50 against DUSP5 PD activity, mean ± SD. Put shortly: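 Recombinant DUSP5 phosphatase domain in 100 mM Tris, 100 mM NaCl, 5 mM MgCl2, pH 7.5, without or with 1 mM DTT, using 5 mM pNPP (near Km). Compound was serially diluted and enzyme added from a 25 μM stock. After 0, 30 or 60 min dark incubation, A405 was read every 30 s for 10 min at 25°C. Blank-subtracted slopes were normalised to vehicle controls and fitted to equation 2. Three or four trials of triplicate wells.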

For data set [2], the target named is T2, GST-DUSP5 (full length DUSP5, pERK substrate) (Homo sapiens, UniProt Q16690).
T2 sequence (Q16690 1-384): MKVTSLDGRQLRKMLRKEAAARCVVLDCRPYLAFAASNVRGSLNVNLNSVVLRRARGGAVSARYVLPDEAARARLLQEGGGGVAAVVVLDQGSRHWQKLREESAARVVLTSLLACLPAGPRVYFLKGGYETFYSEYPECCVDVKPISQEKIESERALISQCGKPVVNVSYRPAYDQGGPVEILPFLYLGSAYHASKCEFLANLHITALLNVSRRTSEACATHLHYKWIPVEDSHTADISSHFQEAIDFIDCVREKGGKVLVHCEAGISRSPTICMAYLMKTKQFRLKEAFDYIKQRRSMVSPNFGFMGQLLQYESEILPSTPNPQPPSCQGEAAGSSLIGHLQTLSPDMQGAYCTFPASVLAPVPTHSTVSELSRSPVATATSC
Put plainly: In vitro ERK dephosphorylation Western blot assay. Format: biochemical.

Data set [3] has as its target T1, DUSP5 PD. The experiment in a line: Reaction progress curve analysis of irreversible DUSP5 PD inactivation. Format: biochemical.
The target in data set [4] is T1, DUSP5 PD. Put plainly: Spectral analysis of other xanthene dyes binding to DUSP5 PD protein. As to conditions: 4 μM compound, 4 μM protein. Put shortly:
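Each test compound at 4 μM in assay buffer, without or with 1 mM DTT, in 2 mL quartz cuvettes. Absorbance was scanned at 1 nm intervals from 400 to 600 nm. DUSP5 PD was then added to a final 4 μM and the sample rescanned. Blanks were buffer with or without DTT, plus buffer with 4 μM protein. Spectra without protein were subtracted from spectra with protein to give difference spectra.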

The nature of the next data set: Nephelometry. Format: physicochemical. As to conditions: assay buffer pH 7.5 without vs with 1 mM DTT. Put shortly: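 Aggregation was tested in 96-well plates using substrate-free assay buffer at pH 7.5, without or with 1 mM DTT. Serially diluted compound was added to give final concentrations of 1–100 μM or 1–300 μM, depending on compound.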
The conditions of data set [5]: cited from earlier work.
The test system of the next data set is ulcerative hemangioma. As to conditions: topical use in the clinic; cited from earlier work.

In general, IC50 refers to the concentration at which inhibition is half-maximal. A low value points to greater potency. Broadly, the kinact is the rate constant of inactivation at saturating inhibitor. The term kinact/KI denotes the second-order rate constant of inactivation. Usually LD50 stands for the dose expected to kill half of the subjects tested. With `O=C1OC2(c3ccccc31)c1cc(Br)c(O)c(Br)c1Oc1c2cc(Br)c(O)c1Br` [Eosin Y, 2’,4’,5’,7’-tetrabromofluorescein], the 50% inhibitory concentration (IC50) is > 100 µM on DUSP5 PD [1] (with 1 mM DTT, 30 min incubation); > 100 µM against DUSP5 PD [1] (with 1 mM DTT, 60 min incubation); 63.3 ± 6.9 µM against DUSP5 PD [1] (without DTT, 30 min incubation); 37.6 ± 4.5 µM against DUSP5 PD [1] (without DTT, 60 min incubation); 12.7 ± 3 µM in data set [2]. This compound also yielded a Ki on DUSP5 PD [3] of 43 µM. For the same compound, the kinact on DUSP5 PD [3] is 0.0002 s⁻¹. Besides, at DUSP5 PD [3] (absence of DTT), the “fold less effective than merbromin (time-dependent inhibition)” value is “roughly 10 fold”. Further, the “Inhibitor mechanism (irreversible inactivation)” value is reported as “single-step” on DUSP5 PD [3] (with 1 mM DTT) and “two-step” at DUSP5 PD [3] (without DTT). Besides, the kinact/KI on DUSP5 PD [3] (with 1 mM DTT, summary of data sets (Table 2)) was 0.9 ± 0.13 M⁻¹ s⁻¹; at DUSP5 PD [3] (without DTT, fit shown in Fig. 5c/6c) it was 6.6 M⁻¹ s⁻¹; on DUSP5 PD [3] (without DTT, summary of data sets (Table 2)) it was 6.06 ± 2.43 M⁻¹ s⁻¹. Moreover, the “spectral shift upon addition of DUSP5 PD protein” value was “not diminished” on DUSP5 PD [4] (with 1 mM DTT) and “spectrally shifted” on DUSP5 PD [4] (without DTT). The “effect of DTT addition on compound aggregation” value in “Nephelometry” is given as “little effect”. Also, the LD50 in data set [5] is > 10 mmol/kg. In the data set with ulcerative hemangioma, the “efficacy in ulcerative hemangioma patients” value is given as “showed efficacy”.
